In series [1] the target is T1, Histamine H4 receptor (Homo sapiens, UniProt Q9H3N8).
Series [2] has as its target T1, Histamine H4 receptor. In words: Antagonist activity at human H4 receptor expressed in HEK293T cells assessed as inhibition of histamine-induced [35S]GTPgammaS binding. In kind it is functional, cell-based, HEK-293T. A general note: GTPγS is a poorly hydrolysed GTP analogue; its binding reports G protein activation.
Series [3] deals with T1, Histamine H4 receptor. In words: Displacement of [3H]histamine from human H4 receptor expressed in HEK cell membranes. Details: species or system HEK293. (In general: Displacement assays read how much labelled ligand stays bound in the presence of the test substance.)
The target of series [4] is Histamine H3 receptor (Homo sapiens, UniProt Q9Y5N1). In words: Displacement of [3H]histamine from human H3 receptor expressed in HEK cell membranes. Details: species or system HEK293.
Histamine H3 receptor (Homo sapiens, UniProt Q9Y5N1), sequence (Q9Y5N1 whole entry): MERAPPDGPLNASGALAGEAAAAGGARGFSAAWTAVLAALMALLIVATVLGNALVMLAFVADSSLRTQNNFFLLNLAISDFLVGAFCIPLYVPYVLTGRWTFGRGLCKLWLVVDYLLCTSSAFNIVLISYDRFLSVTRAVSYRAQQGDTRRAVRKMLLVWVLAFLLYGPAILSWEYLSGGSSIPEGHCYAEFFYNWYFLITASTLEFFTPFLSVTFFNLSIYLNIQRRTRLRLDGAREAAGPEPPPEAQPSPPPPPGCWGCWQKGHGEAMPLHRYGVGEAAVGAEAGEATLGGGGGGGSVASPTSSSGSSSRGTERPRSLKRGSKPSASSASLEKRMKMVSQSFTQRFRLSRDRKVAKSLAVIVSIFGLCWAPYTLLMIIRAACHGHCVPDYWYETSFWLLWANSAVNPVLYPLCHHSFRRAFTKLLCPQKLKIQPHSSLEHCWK
Series [5] deals with Histamine H2 receptor (Homo sapiens) (UniProt P25021). As to the kind of experiment: Displacement of cimetidine from H2 receptor at 10 uM. Put shortly: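 Single test concentration of 10 μM, run in duplicate. Result given as percentage displacement of cimetidine binding at the H2 receptor; assay carried out by a contract laboratory.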
Histamine H2 receptor (Homo sapiens), sequence (P25021 whole entry): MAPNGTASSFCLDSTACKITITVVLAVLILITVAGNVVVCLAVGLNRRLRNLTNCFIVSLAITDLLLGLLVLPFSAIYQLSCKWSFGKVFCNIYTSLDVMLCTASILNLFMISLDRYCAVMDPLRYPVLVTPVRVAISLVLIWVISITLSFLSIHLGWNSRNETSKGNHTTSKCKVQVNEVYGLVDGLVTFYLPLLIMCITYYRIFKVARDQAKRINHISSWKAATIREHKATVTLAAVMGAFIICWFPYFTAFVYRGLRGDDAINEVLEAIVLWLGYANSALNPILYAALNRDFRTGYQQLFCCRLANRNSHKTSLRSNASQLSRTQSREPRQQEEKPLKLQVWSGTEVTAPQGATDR
Series [6] deals with Histamine H1 receptor (Homo sapiens, UniProt P35367). As to the kind of experiment: Displacement of [3H]histamine from human H1 receptor expressed in HEK cell membranes. Details: species or system HEK293.
Histamine H1 receptor (Homo sapiens, UniProt P35367), sequence (P35367 whole entry): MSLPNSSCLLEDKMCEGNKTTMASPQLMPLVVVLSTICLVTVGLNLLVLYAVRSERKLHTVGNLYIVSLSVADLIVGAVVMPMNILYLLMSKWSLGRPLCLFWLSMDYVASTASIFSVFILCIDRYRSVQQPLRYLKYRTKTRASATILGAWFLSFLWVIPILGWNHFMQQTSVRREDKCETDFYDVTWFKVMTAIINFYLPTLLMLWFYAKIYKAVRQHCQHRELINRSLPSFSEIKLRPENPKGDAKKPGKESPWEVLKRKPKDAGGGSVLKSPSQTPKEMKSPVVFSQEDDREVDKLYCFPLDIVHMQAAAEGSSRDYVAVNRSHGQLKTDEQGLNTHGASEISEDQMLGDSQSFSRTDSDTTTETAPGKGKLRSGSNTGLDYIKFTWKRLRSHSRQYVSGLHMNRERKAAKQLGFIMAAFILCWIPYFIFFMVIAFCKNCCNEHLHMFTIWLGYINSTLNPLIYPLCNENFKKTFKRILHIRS
The nature of series [7]: Metabolic stability in human liver microsomes assessed as compound remaining after 60 mins. Particulars: read-out: Stability. In kind it is ADME, Microsome. Put shortly:
(§1)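 Liver microsomes (human, mouse or rat) incubated with compound for 60 min. Read-out is percentage of parent compound remaining; assay carried out by a contract laboratory.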

The target of series [8] is Histamine H3 receptor (Rattus norvegicus, UniProt Q9QYN8). As to the kind of experiment: Displacement of [3H]histamine from rat H3R.
Histamine H3 receptor (Rattus norvegicus, UniProt Q9QYN8), sequence (Q9QYN8 whole entry): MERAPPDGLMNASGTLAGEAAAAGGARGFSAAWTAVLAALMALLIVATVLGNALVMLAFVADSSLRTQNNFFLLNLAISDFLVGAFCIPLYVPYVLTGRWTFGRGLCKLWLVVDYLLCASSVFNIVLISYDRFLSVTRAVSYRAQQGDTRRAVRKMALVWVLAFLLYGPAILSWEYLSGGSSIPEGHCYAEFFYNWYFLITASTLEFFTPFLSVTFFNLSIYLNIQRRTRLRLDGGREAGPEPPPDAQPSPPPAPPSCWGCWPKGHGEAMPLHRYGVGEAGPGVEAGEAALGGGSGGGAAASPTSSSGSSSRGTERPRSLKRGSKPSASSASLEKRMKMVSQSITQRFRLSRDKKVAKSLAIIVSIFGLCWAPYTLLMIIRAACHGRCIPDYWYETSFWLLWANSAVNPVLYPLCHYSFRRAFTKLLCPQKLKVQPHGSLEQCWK
The nature of series [9]: Metabolic stability in mouse liver microsomes assessed as compound remaining after 60 mins. In kind it is ADME, Microsome. Particulars: read-out: Stability. Put shortly: as §1
Background: Liver microsomes are a subcellular fraction often used to study metabolism.

Series [10] can be described thus: Half life in mouse. In kind it is ADME, organism-based. Particulars: in vivo.
Series [11] is described as follows: Oral bioavailability in mouse. It is filed as ADME, organism-based. To be noted: in vivo.
Series [12] can be described thus: Metabolic stability in rat liver microsomes assessed as compound remaining after 60 mins. It is filed as ADME, Microsome. To be noted: read-out: Stability. Put shortly: as §1
The target in series [13] is Histamine H1 receptor (Rattus norvegicus, UniProt P31390). In words: Displacement of [3H]histamine from rat H1R.
Histamine H1 receptor (Rattus norvegicus, UniProt P31390), sequence (P31390 whole entry): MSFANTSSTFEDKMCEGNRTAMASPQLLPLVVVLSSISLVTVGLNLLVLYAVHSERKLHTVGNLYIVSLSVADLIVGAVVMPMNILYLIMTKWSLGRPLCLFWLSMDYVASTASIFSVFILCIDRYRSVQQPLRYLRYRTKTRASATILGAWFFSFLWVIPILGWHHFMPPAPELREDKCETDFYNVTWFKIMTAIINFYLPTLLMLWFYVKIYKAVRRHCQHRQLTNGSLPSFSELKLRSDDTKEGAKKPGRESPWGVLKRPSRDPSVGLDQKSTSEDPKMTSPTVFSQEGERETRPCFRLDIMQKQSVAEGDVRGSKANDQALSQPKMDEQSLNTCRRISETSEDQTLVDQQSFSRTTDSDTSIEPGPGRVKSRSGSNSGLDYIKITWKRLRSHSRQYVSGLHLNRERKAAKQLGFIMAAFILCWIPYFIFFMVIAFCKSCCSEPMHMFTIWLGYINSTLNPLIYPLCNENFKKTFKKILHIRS
In series [14] the target is Histamine H3 receptor (Mus musculus, UniProt P58406). As to the kind of experiment: Displacement of [3H]histamine from mouse H3R.
Histamine H3 receptor (Mus musculus, UniProt P58406), sequence (P58406 whole entry): as the sequence (Q9QYN8 whole entry) above, with T15A, A286T, A290G, R387H, I389V counted along it
Series [15] concerns the target T2, Histamine H4 receptor (Mus musculus, UniProt Q91ZY2).
T2 sequence (Q91ZY2 whole entry): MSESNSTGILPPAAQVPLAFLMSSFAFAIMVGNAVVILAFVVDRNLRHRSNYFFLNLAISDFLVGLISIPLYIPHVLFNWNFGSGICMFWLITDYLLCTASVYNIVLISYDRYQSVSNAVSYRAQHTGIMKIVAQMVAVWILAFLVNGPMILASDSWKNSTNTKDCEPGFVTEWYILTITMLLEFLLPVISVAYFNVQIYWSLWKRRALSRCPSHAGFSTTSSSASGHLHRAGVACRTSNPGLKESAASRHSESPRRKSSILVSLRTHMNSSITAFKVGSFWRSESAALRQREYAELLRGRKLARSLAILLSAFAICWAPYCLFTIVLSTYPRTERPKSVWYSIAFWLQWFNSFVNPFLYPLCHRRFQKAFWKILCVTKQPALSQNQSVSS
In words: Displacement of [3H]histamine from mouse H4R.

Series [16] deals with Histamine H4 receptor (Rattus norvegicus, UniProt Q91ZY1). As to the kind of experiment: Displacement of [3H]histamine from rat H4R.
Histamine H4 receptor (Rattus norvegicus, UniProt Q91ZY1), sequence (Q91ZY1 whole entry): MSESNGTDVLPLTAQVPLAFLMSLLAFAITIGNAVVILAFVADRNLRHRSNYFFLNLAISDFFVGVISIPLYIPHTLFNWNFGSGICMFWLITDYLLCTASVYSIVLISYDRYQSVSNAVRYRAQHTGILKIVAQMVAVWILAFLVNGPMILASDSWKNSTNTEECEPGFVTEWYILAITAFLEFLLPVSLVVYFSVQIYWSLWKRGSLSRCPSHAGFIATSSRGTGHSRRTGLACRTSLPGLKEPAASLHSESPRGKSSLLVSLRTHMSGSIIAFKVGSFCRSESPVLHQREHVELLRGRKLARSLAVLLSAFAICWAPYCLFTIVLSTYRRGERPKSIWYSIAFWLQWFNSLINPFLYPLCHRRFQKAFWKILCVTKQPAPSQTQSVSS

pIC50, pKi: −log10 of the molar value.

T1 sequence (Q9H3N8 whole entry): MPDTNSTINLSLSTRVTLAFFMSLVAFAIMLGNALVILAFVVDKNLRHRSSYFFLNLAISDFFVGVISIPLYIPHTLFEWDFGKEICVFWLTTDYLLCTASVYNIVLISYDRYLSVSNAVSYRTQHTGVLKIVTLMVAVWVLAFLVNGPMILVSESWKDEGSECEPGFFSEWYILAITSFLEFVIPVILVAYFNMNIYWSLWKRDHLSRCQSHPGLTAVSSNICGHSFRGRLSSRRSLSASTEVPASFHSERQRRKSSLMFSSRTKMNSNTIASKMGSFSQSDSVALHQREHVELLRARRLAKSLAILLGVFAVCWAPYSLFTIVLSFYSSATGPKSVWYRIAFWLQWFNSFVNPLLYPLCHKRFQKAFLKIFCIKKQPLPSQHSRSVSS

For `CN1CCN(C(=O)c2nc3ccc(Cl)cc3[nH]2)CC1`, the T1/2 at Histamine H4 receptor [1] turned out to be 25.6 min.
For the compound `CN1CCN(c2nc(N)nc3cc(-c4ccsc4)ccc23)CC1`, on Histamine H4 receptor [2], the pIC50 (commonly the negative decadic logarithm of the IC50, by convention in mol/L) is 7.34. Besides, the pKi (as a rule, the negative decadic logarithm of the Ki, by convention in mol/L) on Histamine H4 receptor [2] was 8.52; at Histamine H4 receptor [3], 8.40; at Histamine H3 receptor [4] it was 7.20; on Histamine H1 receptor [6], 5.55. The Activity in [5] was found to be 74%.
`CN1CCN(c2nc3cc(Cl)c(Cl)cc3[nH]c2=O)CC1`: on Histamine H4 receptor [3], the pKi is 8.22.
On the same count and under the same terms, to `CC(=O)c1cccc(-c2ccc3c(N4CCN(C)CC4)nc(N)nc3c2)c1` belongs 7.82; to `CN1CCN(c2ncnc3ccccc23)CC1`, 6.48.
Take `CN1CCN(c2nc(N)nc3cc(-c4ccoc4)ccc23)CC1`: the negative-log IC50 (pIC50) on Histamine H4 receptor [2] is 7.33. For the same compound, the pKi is 8.40 at Histamine H4 receptor [2], 6.73 on Histamine H3 receptor [4] and 5.13 on Histamine H1 receptor [6]. In series [5], this compound showed an Activity of 54%.
With `Nc1nc2c(c(N3CCNCC3)n1)CCC1=C2[C@H]2CCCC[C@H]2O1`, at Histamine H4 receptor [3], the pKi is 8.22.
For the compound `Nc1nc(N2CCNCC2)c2ccc(-c3ccco3)cc2n1`, the pIC50 at Histamine H4 receptor [2] is 6.97. Further, the pKi was 8.15 at Histamine H4 receptor [2]; 5.59 on Histamine H3 receptor [8]; 7.80 on Histamine H4 receptor [3]; 5.44 on Histamine H1 receptor [13]; 5.97 at Histamine H3 receptor [14]; 4.98 at Histamine H1 receptor [6]. Also, the pKi at Histamine H4 receptor [15] was 7.64; on Histamine H4 receptor [16], 6.76. Also, the remaining at 1 h in [7] turned out to be 96%; in series [9], 80%; in series [12], 83%. Also, the half-life – broadly, how long it takes for the measured level to halve – in series [10] was 412 min. In addition, in series [11], the bioavailability – broadly, dose-corrected exposure relative to a reference, in per cent – was determined as 47%. This compound displayed a T1/2 on Histamine H4 receptor [1] of 4.1 min.
As for `CC(=O)c1cccc(-c2cccc3c(N4CCN(C)CC4)nc(N)nc23)c1`, at Histamine H4 receptor [3], the negative logarithm of the Ki (pKi) was 6.17.
Same read-out and setting: as for `CN1CCN(c2ccnc(N)n2)CC1`, the figure is 7.51.
As for `CN1CCN(c2nc(N)nc3cc(-c4ccco4)ccc23)CC1`, the pIC50 on Histamine H4 receptor [2] is 7.08. Further, the pKi at Histamine H4 receptor [2] was 8.30; on Histamine H4 receptor [3], 8.30; at Histamine H3 receptor [4], 7.01; at Histamine H1 receptor [6] it was 5.19. This compound displayed an Activity in series [5] of 51%.
`CN1CCN(c2nc(N)nc3ccccc23)CC1` gave a pKi on Histamine H4 receptor [3] of 7.49.
`Cc1ccc2nc(N)nc(N3CCN(C)CC3)c2c1` showed a pKi on Histamine H4 receptor [3] of 6.19.

The values above are taken from ChEMBL document CHEMBL1933038 (Bioorg Med Chem Lett, 2012).
